From PubChem BioAssay
Hits are enriched below; roughly 5.5% of the tested compounds scored in any of these assays.
STAT1 blocker: STAT1 signaling inhibitors, primary screen, cell-based, HTS, luciferase reporter; NIH 3T3 STAT1-luciferase reporter, IFN-gamma, luminescence; inhibition, % at 5.5 µM; hit rate 0.35% among 200,000; AID 920, 2007;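 active = inhibition above a set limit, the mean inhibition across all tested compounds plus 3 SD, cut at about 34% in these data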;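 note: 0% = IFN-gamma with DMSO and 100% = IFN-gamma with 300 µM nifuroxazide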
STAT3 inh: IL-6 driven STAT3 reporter inhibitors, primary screen, U3A cells, luciferase, luminescence, MLSCN library; IL-6 STAT3-luciferase reporter; host cell line lacks STAT1; hit rate 0.89% among 190,000; inhibition, % at 5.5 µM; AID 862, 2007;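 active = inhibition above the mean inhibition across all screened compounds plus 3 SD, cut at about 44% in these data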;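 note: 0% = DMSO only wells and 100% = 100 µM nifuroxazide control wells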
STAT1 act: STAT1 signaling activators, primary screen, cell-based, HTS, luciferase reporter. activation (% of control), % at 5.5 µM. NIH 3T3 STAT1-luciferase reporter, IFN-gamma, luminescence; 100% = IFN-gamma alone, no compound. hit rate 2.6% among 200,000;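 active = activation above the screen-wide mean activation plus 3 SD, cut at about 130% in these data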;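 note: raw ratio to IFN-gamma control signal so 100% means no change and 0% no light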
KCC2 mod: KCC2 cotransporter modulators, thallium flux, primary screen, cell-based, HEK293 KCC2, FluoZin-2 fluorescence, MLSMR; Solute carrier family 12 member 5 (Homo sapiens), Q9H2X9; KCC2 cells, thallium flux FluoZin-2 fluorescence; B-score of Tl+ flux slope (higher = more flux/activation; lower = inhibition) at 10 µM; hit rate 2.2% among 190,000; AID 1456, 2008;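 active = thallium flux slope and its plate-corrected score both differing from the plate sample mean at a set confidence after two filtering rounds, in either direction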;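 note: slope of fluorescence scaled to starting intensity during 10 to 20 s after thallium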
Target sequence (Q9H2X9 whole entry, looked up): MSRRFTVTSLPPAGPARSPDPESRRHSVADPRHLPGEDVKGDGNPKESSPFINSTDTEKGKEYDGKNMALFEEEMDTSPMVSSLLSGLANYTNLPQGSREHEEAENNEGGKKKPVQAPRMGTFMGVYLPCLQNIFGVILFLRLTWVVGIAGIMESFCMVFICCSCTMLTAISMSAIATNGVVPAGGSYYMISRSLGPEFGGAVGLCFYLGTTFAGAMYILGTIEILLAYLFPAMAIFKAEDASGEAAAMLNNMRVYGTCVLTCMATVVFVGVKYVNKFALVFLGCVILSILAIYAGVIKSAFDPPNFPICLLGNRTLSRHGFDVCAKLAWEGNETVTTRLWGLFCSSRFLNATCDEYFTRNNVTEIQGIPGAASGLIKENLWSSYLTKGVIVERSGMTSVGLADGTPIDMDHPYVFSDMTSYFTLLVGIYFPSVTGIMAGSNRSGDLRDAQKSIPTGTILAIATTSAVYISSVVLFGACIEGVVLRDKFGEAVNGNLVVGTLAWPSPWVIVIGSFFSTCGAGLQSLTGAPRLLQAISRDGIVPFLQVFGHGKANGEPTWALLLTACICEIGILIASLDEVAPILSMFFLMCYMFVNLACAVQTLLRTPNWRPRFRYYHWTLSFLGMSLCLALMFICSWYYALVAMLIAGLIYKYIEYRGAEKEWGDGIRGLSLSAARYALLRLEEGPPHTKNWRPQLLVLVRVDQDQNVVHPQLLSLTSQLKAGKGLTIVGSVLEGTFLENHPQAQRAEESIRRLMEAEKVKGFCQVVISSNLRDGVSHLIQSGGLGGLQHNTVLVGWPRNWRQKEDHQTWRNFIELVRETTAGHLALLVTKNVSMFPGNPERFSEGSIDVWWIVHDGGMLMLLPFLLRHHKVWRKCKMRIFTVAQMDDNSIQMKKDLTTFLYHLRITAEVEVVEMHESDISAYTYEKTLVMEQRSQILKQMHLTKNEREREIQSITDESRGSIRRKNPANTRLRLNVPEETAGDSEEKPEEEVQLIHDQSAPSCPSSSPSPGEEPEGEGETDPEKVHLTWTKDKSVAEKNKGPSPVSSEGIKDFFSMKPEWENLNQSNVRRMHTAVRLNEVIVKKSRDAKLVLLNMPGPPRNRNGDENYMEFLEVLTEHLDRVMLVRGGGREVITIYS
HSV augment: enhancers of HSV replication in host cells, fold increase, host cell viability; HSV replication augmentation in cells; hit rate 0.005% among 220,000; maximum fold increase; in the data active = maximum fold increase above about 1.5; tested in PC3 cells
STAT3 act: IL-6 driven STAT3 reporter potentiators, primary screen, U3A cells, luciferase, luminescence, MLSCN library | IL-6 STAT3-luciferase reporter; 100% = signal with IL-6 EC80 alone | hit rate 0.91% among 190,000 | activation (% of control), % at 5.6 µM;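 active = activation above the screen-wide mean of compound activation plus 3 SD, cut at about 130% in these data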;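 note: 0% = background luminescence of wells with medium and substrate only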
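Test system: Human STAT1-deficient U3A cells with stable STAT3-luciferase reporter | Also added: Interleukin-6, 33 ng/mL | Timing: Compound pre-incubation 1 h before IL-6, then 6 h stimulation at 37 °C | Technique: Luciferase reporter luminescence | Read-out: Percent of IL-6-only median luminescence | Benchmarks: IL-6-only wells as 100% reference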
* hit, by the source's call; i = inactive; x = not tested or not shown.

SMILES	STAT1 blocker	STAT3 inh	STAT1 act	KCC2 mod	HSV augment	STAT3 act
CN(C)c1ccc(C(=O)n2nnc3ccccc32)cc1	18	8	88	x	i	94
S=c1nc[nH]c2c1sc1nc(-c3ccccc3)c3c(c12)CCCC3	-9	-8	108	20*	i	102
Cc1cccc(OCCn2c(=S)[nH]c3ccccc32)c1	-11	22	106	8.9*	i	82
COc1ccccc1C(=O)O/N=C(\N)c1ccccc1Cl	-44	-11	139*	-0.027	i	109
Cc1cccc(/C(N)=N/OC(=O)c2ccc3c(c2)OCO3)c1	-50	33	145*	0.028	i	71
Cc1nc2cc(-c3ccccc3)sc2c(=O)n1N	86*	99*	21	0.5	i	13
N#Cc1c(NC(=O)c2cnccn2)sc2c1CCCC2	-45	-4	140*	-0.1	i	103
Cn1c(=O)c(C(=O)COC(=O)c2cc(-c3ccco3)nc3ccccc23)c(N)n(CC2CC2)c1=O	-5	-3	104	-0.93	x	100
O=C(O)c1cccc(N/N=C/c2ccc(F)c(F)c2)c1	15	0	85	-1.5	i	107
Cc1csc(NC(=O)/C=C/c2ccc3c(c2)OCO3)n1	44*	88*	59	0.83	i	28
O=C(Cc1ccccc1)N1CCc2ccccc21	-12	-2	115	x	i	103
CCCCNC(=O)/C(=C/c1ccccc1)NC(C)=O	5	6	96	1.5	i	93
O=C(Cn1cc(C(F)(F)F)ccc1=O)Nc1ccccc1	x	x	x	-0.079	i	x
CN(CC(=O)N1CC=C(c2ccccc2)CC1)S(=O)(=O)c1cnc[nH]1	9	11	92	x	i	94
CNC(=S)NNC(=O)c1cccs1	x	x	x	1.3	i	x
COc1ccc2c(c1)oc(=O)c1ccccc12	-20	11	118	-1.2	i	92
Cc1ccc(S(=O)(=O)N2CCC(=O)N(C(COCc3cccc(Cl)c3)Cc3ccccc3)CC2)cc1 (stereo unspecified)	3	-5	97	-3.8	i	102
Cc1cc(/C=C2/SC(=S)N(c3cccc(Cl)c3)C2=O)c(C)n1-c1cccnc1	19	67*	86	x	i	44
Cc1cc(C)c2c(N)c3cccc(C)c3nc2n1	-53	-16	148*	0.18	i	120
COc1cccc(-c2nnc(NC(C)=O)o2)c1	x	x	x	-0.011	i	x
O=S1(=O)Nc2c(ccc3cccnc23)-c2ccccc21	8	-3	92	4.1*	i	108
Cc1cc(C(=O)COC(=O)c2ccc[nH]c2=O)c(C)n1C	-11	-1	110	-0.45	i	103
CCOC(=O)N1CCC(NC2CCCCCCC2)CC1	-7	6	106	x	i	101
O=C(Nc1ccc(N2CCCC2)c(Cl)c1)c1ccco1	-47	35	143*	-0.85	i	75
O=C(Nc1nccs1)c1sc2cc(Cl)ccc2c1Cl	-52	-34	146*	x	i	130
NC(=O)C1CCN(CC(=O)N2N=CCC2c2ccccc2)CC1 (stereo unspecified)	6	14	93	0.051	i	90
O=C(NN=C1c2ccccc2-c2ccccc21)c1ccccc1Br	8	31	93	14*	i	82
COC(=O)c1c(-c2ccncc2)csc1NC(=O)c1ccoc1C	-37	10	136*	-0.83	i	93
COc1ccc(Cn2c(=S)[nH]c3ccsc3c2=O)cc1	1	10	99	26*	i	90
